According to ChEMBL document CHEMBL5335771, “Thioxanthenone-based derivatives as multitarget therapeutic leads for Alzheimer's disease” (Eur J Med Chem, 2023):
One block for each compound: values may come before it.

Experiments:
[1] = biological target: T1, Microtubule-associated protein tau (Homo sapiens, UniProt P10636); experiment: Inhibition of tau (unknown origin) aggregation expressed in Escherichia coli BL21 (DE3) at 10 uM relative to control
Method in brief: (§1)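 E. coli BL21(DE3) carrying pTARA (T7 RNA polymerase under PBAD) and pRKT42 (four-repeat tau) grown at 37 °C in M9 with 0.5% glucose, antibiotics and 250 μM ThS to OD600 0.6. […] ThS fluorescence ex 430/em 485 nm, normalized to tau-expressing cells (100%) and non-expressing cells (0%); OD600 checked for growth.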
Target sequence in this assay (P10636 whole entry): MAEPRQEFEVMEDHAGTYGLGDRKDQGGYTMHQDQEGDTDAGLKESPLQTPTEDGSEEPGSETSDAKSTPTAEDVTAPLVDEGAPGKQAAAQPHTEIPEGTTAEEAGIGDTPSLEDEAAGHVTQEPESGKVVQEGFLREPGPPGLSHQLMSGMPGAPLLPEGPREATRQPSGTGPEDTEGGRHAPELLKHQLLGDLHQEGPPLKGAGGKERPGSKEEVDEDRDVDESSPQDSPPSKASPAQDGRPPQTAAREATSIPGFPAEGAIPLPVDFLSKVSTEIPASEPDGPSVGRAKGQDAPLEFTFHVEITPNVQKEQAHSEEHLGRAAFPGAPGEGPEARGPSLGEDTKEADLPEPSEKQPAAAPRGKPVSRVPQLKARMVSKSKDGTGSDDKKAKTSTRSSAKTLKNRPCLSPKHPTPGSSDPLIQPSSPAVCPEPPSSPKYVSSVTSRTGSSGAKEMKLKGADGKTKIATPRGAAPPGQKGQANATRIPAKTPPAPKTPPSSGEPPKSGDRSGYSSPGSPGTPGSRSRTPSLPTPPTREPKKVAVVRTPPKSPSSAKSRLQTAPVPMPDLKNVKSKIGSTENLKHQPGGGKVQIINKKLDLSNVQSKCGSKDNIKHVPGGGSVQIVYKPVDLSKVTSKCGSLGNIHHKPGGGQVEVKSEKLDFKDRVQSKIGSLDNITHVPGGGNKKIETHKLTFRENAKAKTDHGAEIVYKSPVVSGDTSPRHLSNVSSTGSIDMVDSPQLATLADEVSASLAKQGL

[2] = biological target: T2, Amyloid-beta precursor protein (Homo sapiens, UniProt P05067); experiment: Inhibition of amyloid beta 40 peptide (unknown origin) aggregation incubated for 2 hr by ThT fluorescence based spectrofluorimetric analysis
T2 sequence (P05067 whole entry): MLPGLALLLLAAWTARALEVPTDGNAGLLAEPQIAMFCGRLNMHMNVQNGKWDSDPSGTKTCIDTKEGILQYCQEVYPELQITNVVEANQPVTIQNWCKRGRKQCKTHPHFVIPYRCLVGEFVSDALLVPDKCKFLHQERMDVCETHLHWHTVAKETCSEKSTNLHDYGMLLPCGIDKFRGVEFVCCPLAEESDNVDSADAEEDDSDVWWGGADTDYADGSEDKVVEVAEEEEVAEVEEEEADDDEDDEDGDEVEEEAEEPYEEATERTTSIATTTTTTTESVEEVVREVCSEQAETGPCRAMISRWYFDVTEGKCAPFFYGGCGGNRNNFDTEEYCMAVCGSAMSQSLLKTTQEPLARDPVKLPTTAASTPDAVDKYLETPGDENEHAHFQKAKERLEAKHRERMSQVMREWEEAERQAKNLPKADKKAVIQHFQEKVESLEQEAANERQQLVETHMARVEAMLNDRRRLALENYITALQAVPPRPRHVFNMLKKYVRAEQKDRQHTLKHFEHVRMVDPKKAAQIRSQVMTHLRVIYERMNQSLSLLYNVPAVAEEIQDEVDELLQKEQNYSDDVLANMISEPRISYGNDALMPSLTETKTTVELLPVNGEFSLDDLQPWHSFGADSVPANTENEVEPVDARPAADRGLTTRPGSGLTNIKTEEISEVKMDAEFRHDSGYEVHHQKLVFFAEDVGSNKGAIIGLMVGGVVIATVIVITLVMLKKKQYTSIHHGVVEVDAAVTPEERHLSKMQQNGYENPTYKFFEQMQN
Method in brief: (§2)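 Aβ40 peptide aggregation enhanced with 2% HFIP; thioflavin T fluorescence read-out; run in triplicate.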

[3] = Cytotoxicity against mouse brain Primary embryonic cortical cell assessed as cell death at 2.5 uM incubated for 1 hr by propidium iodide dye based spectrofluorometric analysis relative to control; assay type: toxicity
Method in brief: (§3)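 Primary cortical cultures from E16.5 mouse embryo brains, trypsinized, plated on poly-D-lysine, grown in Neurobasal with glutamine, glucose, 5% horse serum and B27; compounds added at 4 DIV. Propidium iodide 30 μM; baseline F1 read 1 h after PI; ex 530/em 645 nm. Fmax after digitonin permeabilization. % death = 100×(Fn−F1)/(Fmax−F1); mean of three independent experiments.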

[4] = Cytotoxicity against mouse brain Primary embryonic cortical cell assessed as cell death at 2.5 uM incubated for 2 hrs by propidium iodide dye based spectrofluorometric analysis relative to control; assay type: toxicity; method in brief: as §3
[5] = Cytotoxicity against mouse brain Primary embryonic cortical cell assessed as cell death at 2.5 uM incubated for 3 hrs by propidium iodide dye based spectrofluorometric analysis relative to control; assay type: toxicity; method in brief: as §3
[6] = Cytotoxicity against mouse brain Primary embryonic cortical cell assessed as cell death at 2.5 uM incubated for 4 hrs by propidium iodide dye based spectrofluorometric analysis relative to control; assay type: toxicity; method in brief: as §3
[7] = Cytotoxicity against mouse brain Primary embryonic cortical cell assessed as cell death at 2.5 uM incubated for 5 hrs by propidium iodide dye based spectrofluorometric analysis relative to control; assay type: toxicity; method in brief: as §3
[8] = Cytotoxicity against mouse brain Primary embryonic cortical cell assessed as cell death at 2.5 uM incubated for 6 hrs by propidium iodide dye based spectrofluorometric analysis relative to control; assay type: toxicity; method in brief: as §3
[9] = Cytotoxicity against mouse brain Primary embryonic cortical cell assessed as cell death at 2.5 uM incubated for 24 hrs by propidium iodide dye based spectrofluorometric analysis relative to control; assay type: toxicity; method in brief: as §3
[10] = Cytotoxicity against mouse brain Primary embryonic cortical cell assessed as cell death at 2.5 uM incubated for 48 hrs by propidium iodide dye based spectrofluorometric analysis relative to control; assay type: toxicity; method in brief: as §3
[11] = Cytotoxicity against mouse brain Primary embryonic cortical cell assessed as cell death at 2.5 uM incubated for 72 hrs by propidium iodide dye based spectrofluorometric analysis relative to control; assay type: toxicity; method in brief: as §3
[12] = Cytotoxicity against mouse brain Primary embryonic cortical cell assessed as cell death at 5 uM incubated for 1 hr by propidium iodide dye based spectrofluorometric analysis relative to control; assay type: toxicity; method in brief: as §3
[13] = Cytotoxicity against mouse brain Primary embryonic cortical cell assessed as cell death at 5 uM incubated for 2 hrs by propidium iodide dye based spectrofluorometric analysis relative to control; assay type: toxicity; method in brief: as §3
[14] = Cytotoxicity against mouse brain Primary embryonic cortical cell assessed as cell death at 5 uM incubated for 3 hrs by propidium iodide dye based spectrofluorometric analysis relative to control; assay type: toxicity; method in brief: as §3
[15] = Cytotoxicity against mouse brain Primary embryonic cortical cell assessed as cell death at 5 uM incubated for 4 hrs by propidium iodide dye based spectrofluorometric analysis relative to control; assay type: toxicity; method in brief: as §3
[16] = Cytotoxicity against mouse brain Primary embryonic cortical cell assessed as cell death at 5 uM incubated for 5 hrs by propidium iodide dye based spectrofluorometric analysis relative to control; assay type: toxicity; method in brief: as §3
[17] = Cytotoxicity against mouse brain Primary embryonic cortical cell assessed as cell death at 5 uM incubated for 6 hrs by propidium iodide dye based spectrofluorometric analysis relative to control; assay type: toxicity; method in brief: as §3
[18] = Cytotoxicity against mouse brain Primary embryonic cortical cell assessed as cell death at 5 uM incubated for 24 hrs by propidium iodide dye based spectrofluorometric analysis relative to control; assay type: toxicity; method in brief: as §3
[19] = Cytotoxicity against mouse brain Primary embryonic cortical cell assessed as cell death at 5 uM incubated for 48 hrs by propidium iodide dye based spectrofluorometric analysis relative to control; assay type: toxicity; method in brief: as §3
[20] = Cytotoxicity against mouse brain Primary embryonic cortical cell assessed as cell death at 5 uM incubated for 72 hrs by propidium iodide dye based spectrofluorometric analysis relative to control; assay type: toxicity; method in brief: as §3
[21] = Cytotoxicity against mouse brain Primary embryonic cortical cell assessed as cell death at 10 uM incubated for 1 hr by propidium iodide dye based spectrofluorometric analysis relative to control; assay type: toxicity; method in brief: as §3
[22] = Cytotoxicity against mouse brain Primary embryonic cortical cell assessed as cell death at 10 uM incubated for 2 hrs by propidium iodide dye based spectrofluorometric analysis relative to control; assay type: toxicity; method in brief: as §3
[23] = Cytotoxicity against mouse brain Primary embryonic cortical cell assessed as cell death at 10 uM incubated for 3 hrs by propidium iodide dye based spectrofluorometric analysis relative to control; assay type: toxicity; method in brief: as §3
[24] = Cytotoxicity against mouse brain Primary embryonic cortical cell assessed as cell death at 10 uM incubated for 4 hrs by propidium iodide dye based spectrofluorometric analysis relative to control; assay type: toxicity; method in brief: as §3
[25] = Cytotoxicity against mouse brain Primary embryonic cortical cell assessed as cell death at 10 uM incubated for 5 hrs by propidium iodide dye based spectrofluorometric analysis relative to control; assay type: toxicity; method in brief: as §3
[26] = Cytotoxicity against mouse brain Primary embryonic cortical cell assessed as cell death at 10 uM incubated for 6 hrs by propidium iodide dye based spectrofluorometric analysis relative to control; assay type: toxicity; method in brief: as §3
[27] = Cytotoxicity against mouse brain Primary embryonic cortical cell assessed as cell death at 10 uM incubated for 24 hrs by propidium iodide dye based spectrofluorometric analysis relative to control; assay type: toxicity; method in brief: as §3
[28] = Cytotoxicity against mouse brain Primary embryonic cortical cell assessed as cell death at 10 uM incubated for 48 hrs by propidium iodide dye based spectrofluorometric analysis relative to control; assay type: toxicity; method in brief: as §3
[29] = Cytotoxicity against mouse brain Primary embryonic cortical cell assessed as cell death at 10 uM incubated for 72 hrs by propidium iodide dye based spectrofluorometric analysis relative to control; assay type: toxicity; method in brief: as §3
[30] = Cytotoxicity against mouse brain Primary embryonic cortical cell assessed as cell death at 30 uM incubated for 1 hr by propidium iodide dye based spectrofluorometric analysis relative to control; assay type: toxicity; method in brief: as §3
[31] = Cytotoxicity against mouse brain Primary embryonic cortical cell assessed as cell death at 30 uM incubated for 2 hrs by propidium iodide dye based spectrofluorometric analysis relative to control; assay type: toxicity; method in brief: as §3
[32] = Cytotoxicity against mouse brain Primary embryonic cortical cell assessed as cell death at 30 uM incubated for 3 hrs by propidium iodide dye based spectrofluorometric analysis relative to control; assay type: toxicity; method in brief: as §3
[33] = Cytotoxicity against mouse brain Primary embryonic cortical cell assessed as cell death at 30 uM incubated for 4 hrs by propidium iodide dye based spectrofluorometric analysis relative to control; assay type: toxicity; method in brief: as §3
[34] = Cytotoxicity against mouse brain Primary embryonic cortical cell assessed as cell death at 30 uM incubated for 5 hrs by propidium iodide dye based spectrofluorometric analysis relative to control; assay type: toxicity; method in brief: as §3
[35] = Cytotoxicity against mouse brain Primary embryonic cortical cell assessed as cell death at 30 uM incubated for 6 hrs by propidium iodide dye based spectrofluorometric analysis relative to control; assay type: toxicity; method in brief: as §3
[36] = Cytotoxicity against mouse brain Primary embryonic cortical cell assessed as cell death at 30 uM incubated for 24 hrs by propidium iodide dye based spectrofluorometric analysis relative to control; assay type: toxicity; method in brief: as §3
[37] = Cytotoxicity against mouse brain Primary embryonic cortical cell assessed as cell death at 30 uM incubated for 48 hrs by propidium iodide dye based spectrofluorometric analysis relative to control; assay type: toxicity; method in brief: as §3
[38] = Cytotoxicity against mouse brain Primary embryonic cortical cell assessed as cell death at 30 uM incubated for 72 hrs by propidium iodide dye based spectrofluorometric analysis relative to control; assay type: toxicity; method in brief: as §3
[39] = Cytotoxicity against green monkey Vero 76 cells incubated for 48 to 96 hrs by crystal violet staining assay; assay type: toxicity, cell-based; conditions: green monkey (Chlorocebus sabaeus)
[40] = biological target: T1, Microtubule-associated protein tau; experiment: Inhibition of tau (unknown origin) aggregation expressed in Escherichia coli BL21 (DE3); method in brief: as §1
Target sequence in this assay (P10636 whole entry): as the sequence (P10636 whole entry) above

[41] = Cytotoxicity against human SH-SY5Y cells incubated for 24 hrs by MTT assay; assay type: toxicity, cell-based
[42] = Cytotoxicity against rat Primary cerebellar granule neuron assessed as cell viability at 10 uM relative to control; assay type: toxicity, cell-based, Cerebellar granule neurone; conditions: primary cerebellar granule neurons, read-out: Activity
[43] = biological target: T1, Microtubule-associated protein tau; experiment: Inhibition of PHF6 peptide (unknown origin) aggregation at 10 uM measured after 3 hrs by thioflavin T fluorescence based fluorimetric analysis relative to control
Target sequence in this assay (P10636 whole entry, looked up): as the sequence (P10636 whole entry) above

[44] = biological target: T2, Amyloid-beta precursor protein; experiment: Inhibition of amyloid beta 40 peptide (unknown origin) aggregation at 100 uM incubated for 2 hr by ThT fluorescence based spectrofluorimetric analysis relative to control; method in brief: as §2

inhibition [1]: 22%
IC50 [2]: 13 µM
Compound: O=c1c2ccccc2sc2c([N+](=O)[O-])ccc(NCCC[C@@H]3CCCN4CCCC[C@H]34)c12
Activity [3]: 0.3%
Activity [4]: 3.1%
Activity [5]: 3.7%
Activity [6]: 4.7%
Activity [7]: 5.2%
Activity [8]: 5.2%
Activity [9]: 85.5%
Activity [10]: 83.3%
Activity [11]: 79.6%
Activity [12]: 1.6%
Activity [13]: 2.9%
Activity [14]: 5%
Activity [15]: 4.3%
Activity [16]: 6.6%
Activity [17]: 5.7%
Activity [18]: 77%
Activity [19]: 72.4%
Activity [20]: 79.4%
Activity [21]: -3.1%
Activity [22]: 1.7%
Activity [23]: 6.4%
Activity [24]: 16.2%
Activity [25]: 31%
Activity [26]: 35.9%
Activity [27]: 86.1%
Activity [28]: 79.1%
Activity [29]: 74.8%
Activity [30]: 11.6%
Activity [31]: 19.1%
Activity [32]: 29.7%
Activity [33]: 42%
Activity [34]: 51%
Activity [35]: 54.3%
Activity [36]: 82.1%
Activity [37]: 82.9%
Activity [38]: 80.8%

IC50 [2]: 28 µM
Compound: Cc1ccc(NC[C@@H]2CCCN3CCCC[C@H]23)c2c(=O)c3ccccc3sc12
IC50 [39]: 12.4 µM

IC50 [40]: 10.9 µM
IC50 [2]: 24 µM
Compound: CCN(CC)CCNc1ccc(C)c2sc3ccccc3c(=O)c12 [LUCANTHONE]
IC50 [39]: 12.4 µM

IC50 [40]: 46 µM
inhibition [43]: > 80%
Compound: Cc1ccc(NCC[C@@H]2CCCN3CCCC[C@H]23)c2c(=O)c3ccccc3sc12
IC50 [39]: 12.4 µM
IC50 at 24 h [41]: 7.22 µM
viability at 10 µM [42]: 78%

IC50 [40]: 16 µM
inhibition [44]: 55%
Compound: CCN(CC)CCCNc1ccc(C)c2oc3ccccc3c(=O)c12
